Experimental findings from ChEMBL document CHEMBL1127746, “Alpha-spirocyclopentyl- and alpha-spirocyclopropyl-gamma-butyrolactones: conformationally constrained derivatives of anticonvulsant and convulsant alpha,alpha-disubstituted gamma-butyrolactones” (J Med Chem, 1994) are described below.

Broadly, the IC50 is the point on the concentration scale where inhibition reaches its midpoint. One may read the Kd as the concentration at which binding is half-saturated. As usually defined, the ED50 is the midpoint of the dose-response relation. High values mean weaker potency, low ones greater potency.

The target in data set [1] is GABA-A receptor; anion channel. Description: Displacement of 35[S]-TBPS from picrotoxinin (GABA-A) receptor of rat neuronal membranes. In kind it is cell membranes, Membrane. Put shortly: (§1)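 Female Sprague-Dawley rat cerebral cortex membranes, washed and held in 50 mM Tris-citrate pH 7.5. 2 nM 35[S]-TBPS in NaBr with test compound, triplicate, 90 min at 25 °C. Filtration and scintillation counting; nonspecific binding with 10 μM TBPS or 100 μM picrotoxinin. IC50 by logistic fit of at least five concentrations; two or three experiments.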

The nature of data set [2]: Toxic dose at which 50% of the mice failed the rotarod neurotoxicity test. In kind it is toxicity. The following applies: mouse, in vivo. Put shortly: (§2)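 Female CF-1 mice (6-8 weeks) given test compound ip in 30% PEG, 5-10 mice/dose. Neurotoxicity scored as failure on the rotorod test. TD50 derived by log10 probit analysis of dose-response data.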
In general terms: The rotarod test checks motor coordination on a turning rod.

Data set [3] concerns the target T1, GABA-A receptor; anion channel (Rattus norvegicus) (UniProt O09028+P15431+P18506+P18508+P19969+P20236+P23574+P23576+P28471+P28473+P30191+P62813+P63079+P63138+Q91ZM7+Q9ES14). Description: Percent response relative to current produced by 10 uM GABA in rat hippocampal cells. In kind it is functional, cell-based. The following applies: Hippocampus.
Data set [4] addresses GABA-A receptor; anion channel. Put plainly: Dissociation constant from displacement of 35[S]-TBPS binding from picrotoxinin (GABA-A) receptor of rat cerebral cortex. In kind it is tissue-based. Put shortly: (§3)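 Saturation binding on rat cerebral cortex membranes in 50 mM Tris-citrate using 1-300 nM 35[S]-TBPS with test compound near its IC50, triplicate, 90 min at 25 °C. Filtration and scintillation counting. Kd and Bmax from Scatchard analysis; two or three experiments.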

A further data set concerns Mus musculus. Put plainly: Effective dose at which 50% of the mice were protected from clonic seizures induced by pentylenetetrazole (85 mg/kg). In kind it is functional. Put shortly:
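Female CF-1 mice, 6-8 weeks old, dosed ip with test compound in 30% PEG (5-10 mice/dose). Non-convulsant compounds then challenged with PTZ 85 mg/kg given as 0.85% solution in 0.9% NaCl. Mice observed 30 min for seizures.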

Data set [5] addresses T1, GABA-A receptor; anion channel (Rattus norvegicus). Put plainly: Maximum Binding affinity for picrotoxinin (GABA-A) receptor of rat cerebral cortex. In kind it is tissue-based. The method, boiled down:
as §3

Data set [6] shares this target. Put plainly: Percent response relative to current produced by 1 uM GABA in rat hippocampal cells. In kind it is functional, cell-based. The following applies: Hippocampus. The method, boiled down: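 Whole-cell patch clamp of hippocampal neurons cultured from 1-day-old female Sprague-Dawley pups, 10-21 days in culture, held at -30 mV, CsCl-based pipette solution. 1 μM GABA with compound (10 mM or 1 mM) applied 2 s. Current expressed relative to the mean of GABA controls before and after; only ±10% recovery kept; mean ± SEM.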

Data set [7] can be described thus: Dose at which 50% of the mice failed the rotarod neurotoxicity test. The following applies: mouse, in vivo. Put shortly:
as §2

The target in data set [8] is GABA-A receptor; anion channel. Put plainly: Inhibition of 35[S]-TBPS binding to GABA-A (picrotoxin) receptor of rat neuronal membranes. In kind it is cell membranes, Membrane. The method, boiled down: as §1
Data set [9] is described as follows: […] dose at which 50% of the mice have clonic convulsions. The following applies: mouse, in vivo; read-out: CD50 (the source's name). The method, boiled down: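 Female CF-1 mice, 6-8 weeks old; test compound in 30% PEG given ip at 5-10 mice/dose. Animals observed 30 min for clonic seizures after injection. CD50 derived by log10 probit analysis from the number of animals with clonic seizures.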

Data set [10] has as its target T1, GABA-A receptor; anion channel (Rattus norvegicus). Description: Percent response relative to current produced by 1 uM GABA in rat hippocampal cells. The following applies: Hippocampus.

`C[C@H]1CC12CCOC2=O` (stereo partly drawn) returned an IC50 in data set [1] of 7170 nM. This compound registered a TD50 in data set [2] of over 300 mg/kg. This compound also registered a Response in [3] of 149%. For the same compound, the Kd in data set [4] amounted to 44.1 nM. Further, it took a dose of 210 mg/kg to reach the 50% effect level in the data set on Mus musculus (ED50). For the same compound, the Bmax (pM (mg of protein)-1) in data set [5] turned out to be 1.27.

Compound `CC1(C)CC12CCOC2=O` (stereo not drawn) gave an IC50 in data set [1] of 1140 nM. Also, in data set [6], the Response was 247%. The compound also returned a Kd in data set [4] of 35.4 nM. The TD50 in data set [7] was found to be 254 mg/kg. In addition, the ED50 in the data set on Mus musculus came out at 221 mg/kg. The Bmax (pM (mg of protein)-1) in [5] was 0.86.

On to `CCC1(C(C)C)CCOC1=O` (stereo not drawn), for which the IC50 in data set [1] was found to be 240 nM. For the same compound, the TD50 in data set [2] is over 300 mg/kg. In data set [3], this compound showed a Response of 222%. In addition, the affinity in data set [4], expressed as Kd, was 35.2 nM. The same compound had an ED50 in the data set on Mus musculus of 169 mg/kg. Moreover, in data set [5], the Bmax (pM (mg of protein)-1) was determined as 1.5.

For the compound `O=C1OCCC12CC2`, in data set [8], the IC50 is over 10000 nM. The compound further gave a TD50 in data set [2] of over 500 mg/kg. The compound further returned a Response in data set [3] of 62%.

In data set [8], `CC1(C)CCOC1=O` displayed an IC50 of 9200 nM. Also, in [2], the TD50 is over 500 mg/kg. The Response in data set [3] turned out to be 41%. The 50% effective dose (ED50) in the data set on Mus musculus was over 500 mg/kg.

In the case of `CC(C)C1(C)CCOC1=O` (stereo not drawn), the half-inhibitory concentration (IC50) in [1] was found to be 740 nM. Also, the Response in data set [6] was found to be 116%. Moreover, binding in data set [4] was put at a Kd of 47 nM. Besides, the Bmax (pM (mg of protein)-1) in data set [5] turned out to be 0.99.

Consider `CCC1(C(C)(C)C)CCOC1=O` (stereo not drawn), for which, in data set [1], the IC50 came to 310 nM. Moreover, the Response in data set [6] was 47%. Also, in data set [4], the Kd stood at 46.8 nM. The compound also showed a Bmax (pM (mg of protein)-1) in [5] of 1.54. In data set [9], the TD50 came to 133 mg/kg.

For the compound `CC1CCCC12CCOC2=O` (stereo not drawn), the 50% inhibitory concentration (IC50) in [1] was determined as 680 nM. In data set [2], this compound came in with a TD50 of over 500 mg/kg. This compound yielded a Response in [3] of 252%. In data set [4], this compound had a Kd of 39.5 nM. In data set [5], this compound displayed a Bmax (pM (mg of protein)-1) of 0.93.

For the compound `CCC1(C)CCOC1=O` (stereo not drawn), in [1], the half-inhibitory concentration (IC50) was determined as 2280 nM. Also, the Response in data set [3] was found to be 170%. In data set [4], this compound returned a Kd of 80.7 nM. In data set [5], this compound registered a Bmax (pM (mg of protein)-1) of 1.27.

`CCC1(CC)CCOC1=O` came in with an IC50 in data set [1] of 750 nM. For the same compound, the Response in data set [3] was 301%. Moreover, the Kd in [4] was 37.2 nM. In addition, in [5], the Bmax (pM (mg of protein)-1) amounted to 1.51.

In the case of `CC(C)C1(C(C)C)CCOC1=O`, the IC50 in [1] is 220 nM. The Response in [3] was 328%. The compound further had a dissociation constant (Kd) in data set [4] of 33.4 nM. For the same compound, the Bmax (pM (mg of protein)-1) in data set [5] is 1.49. In addition, in data set [9], the TD50 is 137 mg/kg.

On to `O=C1OCCC12CCCC2`, for which the IC50 in data set [1] was determined as 810 nM. The Response in [10] is 220%. Further, the Kd in [4] was 48.8 nM. Further, in the data set on Mus musculus, the 50% effect level (ED50) was put at a dose of 385 mg/kg. Besides, the Bmax (pM (mg of protein)-1) in data set [5] amounted to 1.04.

Consider `C[C@H]1CC[C@H](C)C12CCOC2=O`, for which the IC50 in [1] worked out at 200 nM. Further, in data set [6], the Response came out at 80%. The affinity in [4], expressed as Kd, was 35.6 nM. In [5], this compound came in with a Bmax (pM (mg of protein)-1) of 1.04. Moreover, the TD50 in data set [9] stood at 198 mg/kg.

In turn, `C[C@@H]1CC12CCOC2=O` (stereo partly drawn) yielded an IC50 in data set [1] of 3410 nM. In addition, the TD50 in data set [2] was over 500 mg/kg. The same compound yielded a Response in [3] of 48%. Further, the Kd in data set [4] stood at 40.4 nM. This compound registered an ED50 with Mus musculus of 259 mg/kg. The same compound yielded a Bmax (pM (mg of protein)-1) in data set [5] of 1.14.

For `C[C@@H]1CC[C@H](C)C12CCOC2=O` (stereo partly drawn), in [1], the IC50 stood at 780 nM. Moreover, the Response in data set [3] worked out at 198%. Further, the Kd in data set [4] was 38.5 nM. For the same compound, in data set [7], the TD50 was over 500 mg/kg. In [5], the Bmax (pM (mg of protein)-1) was 0.54.

`CC1(C)CCCC12CCOC2=O` (stereo not drawn) came in with an IC50 in [1] of 360 nM. Besides, the TD50 in data set [2] worked out at 10 mg/kg. The Response in [3] came out at 327%. This compound returned a Kd in [4] of 41.8 nM. The compound further showed a Bmax (pM (mg of protein)-1) in data set [5] of 1.
